58 compounds from PubChem BioAssay AID449763 (Sanford-Burnham Center for Chemical Genomics, 2010) can be followed below.

In all, about 330,000 compounds went through this assay and about 1,100 (0.33%) were called active. Only a selection was taken, and actives are over-represented in it overall. Values without a mark were called inactive.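 Rule for the calls: active = at 10 µM dose, activation of 40% or more, normalized to positive control; inactive = the rest.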

The experiment is described as follows: PERK-eIF2a-CHOP pathway stimulators – cell-based, CHO-CHOP luciferase reporter, luminescence, uHTS, primary screen (AID 449763).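 Note: 100% = tunicamycin at 10 µg/mL and 0% = DMSO alone.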 To be noted: UPR activation, at 10 µM, hits give high values, percent of tunicamycin response over DMSO baseline. The essentials: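 System: CHO-CHOP luciferase reporter cell line; amount: 500 cells/well; buffer or medium: F12 medium containing 10% fetal bovine serum; incubation: 6 h compound exposure at 37 °C after overnight seeding; measured by: luciferase luminescence after 10 min with Steady-Glo reagent; evaluation: % reporter activation, DMSO baseline versus tunicamycin full activation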
For the compound `CCC(=O)Nc1sc(C(=O)Nc2ccccc2)c(C)c1C(=O)OC`, the activation was -0.316%.

In the case of `Oc1ccc(/C=N/Nc2ccc(C(F)(F)F)cn2)cc1O`, the activation is 67.4% (active).

For `CCCOC1CCCN(Cc2cn(C)nc2-c2ccccc2F)C1` (stereo not drawn), the activation is 44.6% (active).

Turning to `CCc1noc(C)c1C(=O)N1CCCSC1=Nc1ccccc1OC`, the activation was 2.57%.

For the compound `COc1cccc(CNC(=O)c2cccnc2Sc2ccc(Cl)cc2)c1`, the activation is 0.384%.

On to `O=C(N/N=C/c1ccc(Cl)cc1)c1nc2ccc([N+](=O)[O-])cc2c(=O)[nH]1`, for which the activation was 0.124%.

In the case of `CCOC(=O)c1c(NC(=O)CCCN2CCOCC2)sc2c1CC(C)(C)OC2`, the activation is -2.37%.

Turning to `Cc1ccc(CCCOC(=O)C[N+]2(C)CCCC2)cc1`, the activation was 1.65%.

In the case of `Cc1cccc(C)c1NC(=O)C(c1ccccc1)N1CC(=O)Nc2ccccc21` (stereo not drawn), the activation is -0.493%.

As to `CCOC(=O)c1sc(NC(=O)CCN2CCOCC2)c(C(=O)OCC)c1C`, the activation was 43.2% (active).

On to `COc1ccc(CCNC(=S)N2CCN(S(=O)(=O)c3ccc(Cl)cc3)CC2)cc1`, for which the activation was 1.93%.

Turning to `COCCNc1nc(-n2nc(C)cc2C)nc2sc3c(c12)CCCC3`, the activation was 45.9% (active).

As to `Cn1c(SCc2ccc(F)cc2)nnc1-c1ccncc1`, the activation is 1.85%.

Take `COc1ccc(/C=N/N=C2/C(=O)Nc3ccccc32)cc1O`: the activation was 10.4%.

With `Cc1ccc(NC(=O)c2cccs2)cc1S(=O)(=O)N(C)C`, the activation was 1.35%.

For the compound `O=C(NCCc1ccc(Cl)cc1)c1cccc(N2CCCC2=O)c1`, the activation was 54.4% (active).

Take `COC(=O)[C@]1(C)N[C@H](CN(C)C(=O)c2ccc(C(C)(C)C)cc2)[C@@H]2C(=O)N(C)C(=O)[C@@H]21`: the activation is 2.43%.

In the case of `COc1ccc(OC)c(-c2csc(NC(=O)COC(=O)C3CC3)n2)c1`, the activation was 1.31%.

Regarding `S=C1SCN(CCN2CCOCC2)CN1Cc1ccccc1`, the activation was 129% (active).

As for `N#CCN(C(=O)COC(=O)C1CC2CCCC(C1)C2=O)c1ccccc1` (stereo not drawn), the activation is -1.48%.

As to `Cc1cccc(-n2ncc(Cl)c(Cl)c2=O)c1`, the activation was 49.1% (active).

For the compound `CC(C)CCNC(=O)Cn1c(=O)oc2cc(S(=O)(=O)N3CC(C)CC(C)C3)ccc21` (stereo not drawn), the activation was 0.0919%.

`Cc1nn(CC(=O)NCC2CCCO2)c(=O)c2cc3ccccc3n12` (stereo not drawn): the activation was -0.347%.

Consider `Cc1cccc(NC(=O)CN2CCN(C(=O)C3CCN(C(=O)/C=C/c4ccccc4)CC3)CC2)c1C`, for which the activation was 0.754%.

With `O=C(NNS(=O)(=O)c1ccccc1)c1cnn(-c2ccc(Cl)cc2)c1C(F)(F)F`, the activation was 2.88%.

As to `CCOc1ccc(N2C(=O)CC(N(CCc3ccc(OC)c(OC)c3)C(=S)Nc3ccccc3)C2=O)cc1` (stereo not drawn), the activation was 1.65%.

With `O=C(CSc1nc2ccccc2c(=O)n1CCCO)NC1CC1`, the activation is 1.02%.

Regarding `COc1cc(N=Cc2c(O)c3ccccc3oc2=O)c(OC)cc1Cl`, the activation is 3.5%.

For the compound `Cc1ccc(C)c(S(=O)(=O)N2CCN(c3ncnc4sccc34)CC2)c1`, the activation is 5.68%.

On to `N#Cc1ccc(Oc2ccc(C(F)(F)F)cc2NC(=O)c2ccc(F)cc2)cc1`, for which the activation was -0.147%.

Take `Cc1cccc(NC(=O)c2nc(S(=O)(=O)Cc3ccccc3)ncc2Cl)c1`: the activation was -9.27%.

Consider `COc1ccc(/C=N/Nc2cc(N3CCOCC3)nc(C)n2)c(OC)c1`, for which the activation is 8.25%.

As to `Nc1nc(O)c(CC(=O)O)s1`, the activation is -0.635%.

Regarding `COc1ccccc1CNS(=O)(=O)c1cc2c3c(c1)CCC(=O)N3CCC2`, the activation is 2.93%.

Consider `Oc1c(CN2CCN(c3ccc(F)cc3)CC2)cc(Cl)c2cccnc12`, for which the activation was 415% (active).

For `CCOc1ccc(N2C(=O)CC(N(O)c3ccccc3)C2=O)cc1` (stereo not drawn), the activation is 185% (active).

Take `Cc1ccc2cc3cc(C(=O)N4CCCCCC4)oc3nc2c1`: the activation is 0.396%.

As to `Cc1cc(NC(=O)CS(=O)(=O)c2cn(C)c3ccccc23)no1`, the activation is 1.58%.

With `COc1ccc(C2=NN(C(=O)c3ccccc3C(=O)O)C(c3ccccc3O)C2)cc1` (stereo not drawn), the activation was 4.22%.

In the case of `COc1ccc(NC(=O)C2=C(C)NC(=O)NC2c2ccccc2[N+](=O)[O-])cc1` (stereo not drawn), the activation is -2.61%.

With `CSc1ncc(Sc2ccccc2)c(C(=O)O)n1`, the activation is -0.159%.

As for `COCCSc1nnc(NC(=O)CCS(=O)(=O)Cc2ccccc2)s1`, the activation is -0.572%.

With `Nc1nc(COC(=O)CCC(=O)c2ccc(Cl)cc2)nc(Nc2ccccc2)n1`, the activation is 0.238%.

Regarding `CCN(CC(=O)Nc1cccc(S(=O)(=O)N2CCCCC2)c1)Cc1ccccc1`, the activation was -0.441%.

As for `CCOc1ccc(C(C)C)cc1S(=O)(=O)n1nc(C)cc1C`, the activation is -3.09%.

As for `Cc1ccc(S(=O)(=O)c2nnn3c2nc(N2CCN(c4ccccn4)CC2)c2ccccc23)cc1`, the activation is 1.19%.

With `O=C(O)C1C2C=CC(C2)C1C(=O)NCc1ccccc1` (stereo not drawn), the activation is -1.58%.

With `CCOc1ccc(Br)cc1CSC(=N)N`, the activation is 0.704%.

For `CSc1nc(-c2ccccc2)nc(C(Cl)Cl)n1`, the activation is 46.2% (active).

Take `C=CCNc1cnn(-c2ccc(C)cc2)c(=O)c1Cl`: the activation was 0.179%.

Consider `CCCCCC(=O)Nc1ccc(C(=O)N/N=C/c2ccc([N+](=O)[O-])cc2)cc1`, for which the activation is 90.2% (active).

Turning to `Cc1onc(C(=O)NCc2ccc(F)cc2)c1[N+](=O)[O-]`, the activation is -0.611%.

Regarding `Cc1ccc(CN2CCCOCCS2(=O)=O)cc1`, the activation was -0.00453%.

As for `Cc1cc(C)n(-c2ccc(NC(=O)C3CCCCN3C(=O)c3cccs3)cc2)n1` (stereo not drawn), the activation is -0.0869%.

With `CCN(c1ccc(NC(=O)COC(=O)CCc2nc3ccccc3n2-c2ccccc2)cc1)C(C)C`, the activation was -1.22%.

For `c1ccc2c(NCC3CCCO3)nc(-c3ccncc3)nc2c1` (stereo not drawn), the activation is -0.369%.

As to `CC(=O)Nc1ccc(Nc2ncnc3c2nnn3Cc2ccccc2Cl)cc1`, the activation is -0.872%.

Consider `C=CCN1CN(S(=O)(=O)c2ccc(OC)cc2)c2nc3ccccc3nc21`, for which the activation is 0.29%.
